# High-throughput results from PubChem.
# Hits are enriched below; roughly 1.9% of the tested compounds scored in any of these assays.
# Xi reactivation: X-chromosome reactivation activator; XiGFP mouse fibroblasts, % GFP-positive cells imaging, 3 d; cells co-treated with 5-aza-dC sensitizer; scaled so ellipticine positive control = 100%; activation, % at 7.58 µM; actives 0.055% (n = 360,000); AID 743238;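 active means mean normalized replicate activation at least 10% and every replicate at or above 10%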;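 further: 0% = median of on-plate neutral control wells and 100% = ellipticine 6 µM median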
#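 Assay system: SV40-immortalized XiGFP fibroblast cells, line 68-5-11; buffer or medium: DMEM plus 5-aza-dC sensitizer; compound: one concentration, pinned; timing: compounds 3 days, fix/stain 15 min at room temperature; benchmarks: positive control ellipticine, 6 µM final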
# ABHD5-PLIN5 inh: inhibitors of human ABHD5-perilipin-5 interaction | Q00G26+Q8WTS1 | actives 0.78% (n = 360,000) | Split G. princeps luciferase complementation, luminescence, 4 h | inhibition, % at 4 µM;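 active means inhibition above the mean inhibition across every tested compound plus 3 SD, cut at about 22% in these data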;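 further: 0% = DMSO only wells and the 100% control is not disclosed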
# Rpn11 block: Rpn11 (human) deubiquitinase inhibition | O00487 | human 26S proteasome, Ub4-pepOG fluorescence polarization; 20S core pre-blocked with epoxomicin | inhibition, % at 20 µM | actives 0.59% (n = 360,000) | AID 588493;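 active means inhibition at 20 µM, scaled to each plate's controls, above about 33%, limit read from the data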
# Target sequence (O00487 whole entry, looked up): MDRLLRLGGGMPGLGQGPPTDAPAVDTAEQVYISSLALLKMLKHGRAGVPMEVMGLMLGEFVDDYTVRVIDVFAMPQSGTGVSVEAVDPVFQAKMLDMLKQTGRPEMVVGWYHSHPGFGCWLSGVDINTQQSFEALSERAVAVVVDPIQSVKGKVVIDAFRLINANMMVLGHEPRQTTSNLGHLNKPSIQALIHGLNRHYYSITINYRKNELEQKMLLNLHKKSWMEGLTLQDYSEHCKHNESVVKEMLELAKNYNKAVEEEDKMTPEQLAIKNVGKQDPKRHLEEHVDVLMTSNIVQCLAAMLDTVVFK
# NadD block: NadD (S. aureus) enzyme inhibition. inhibition, % at 20 µM. purified NadD enzyme, colorimetric absorbance read-out. actives 0.78% (n = 360,000); in the data active means inhibition above about 26%
# Rin1-Abl PPI inh: blocks binding of human Rin1 to Abl. inhibition, % at 7.35 µM. P00519+Q13671. actives 0.4% (n = 360,000). TR-FRET Rin1/Abl binding, biochemical; in the data active means inhibition above about 5%, passing the limit was not always enough
# NadD conf: confirmation of Staphylococcus aureus NadD inhibitors; shares compounds with NadD block; purified S. aureus NadD, colorimetric enzyme assay; inhibition, % at 20 µM; actives 13% (n = 2,000); in the data active means inhibition mostly above about 42%, no sharp cut-off; inactive means mostly below about 42%
# Starred values were filed as active, the others as inactive; nt = no result given.
SMILES,Xi reactivation,ABHD5-PLIN5 inh,Rpn11 block,NadD block,Rin1-Abl PPI inh,NadD conf
COc1ccc2c3c(n(C)c2c1)[C@H](CO)N(C(=O)c1ccccn1)CC31CCN(C)CC1,0.2,nt,nt,nt,nt,nt
NC(=O)c1c(NC(=O)COC(=O)CSc2nnc(-c3ccc(Cl)cc3)o2)sc2c1CCC2,nt,4.7,18.3,39.5*,-3.2,8.4
Cc1ccc(S(=O)(=O)N[C@H]2CC[C@H](CCNC(=O)Cc3ccccn3)O[C@@H]2CO)cc1,0.3,nt,nt,nt,nt,nt
CC(C)(C)c1ccc(-c2cc(C(=O)NNC(=O)Nc3ccccc3)c3ccccc3n2)cc1,nt,-8.0,-0.5,37.2*,-1.6,24.5
CCCNC(=O)[C@H]1[C@H](CO)[C@H]2Cn3c(ccc(-c4ccccc4F)c3=O)[C@@H]1N2CCC,0.6,nt,nt,nt,nt,nt
O=C(OCC(=O)c1ccc(Cl)cc1Cl)c1ccc2c(c1)C(=O)N(c1cccc3ncccc13)C2=O,nt,5.5,1.4,42.7*,-0.4,7.1
O=C(N[C@H]1CC[C@H](CCNS(=O)(=O)Cc2ccccc2)O[C@H]1CO)c1cnccn1,0.2,nt,nt,nt,nt,nt
C[C@@H]1CN([C@H](C)CO)S(=O)(=O)c2ccc(C3=CCCC3)cc2O[C@H]1CN(C)S(C)(=O)=O,-0.9,nt,nt,nt,nt,nt
N#C/C(=C/c1ccc(-c2cccc([N+](=O)[O-])c2)o1)C(=O)Nc1nc(-c2cccs2)cs1,0.3,3.7,5.1,45.6*,3.1,-9.3
COc1ccc(/C=C/C(=O)NC(=S)NNC(=O)c2c(-c3ccccc3)noc2C)cc1,-0.1,-1.8,22.8,19.2,0.8,nt
COc1ccc(/C=C/C(O)=C2/C(=O)N(C)C3(C)CC2c2ccccc2O3)cc1 (stereo unspecified),nt,7.1,-0.1,-1.3,-0.1,nt
Cc1cc(N2CCN(Cc3nc(-c4ccc(Cl)cc4)oc3C)CC2)cc(C)n1,0.1,18.7,2.7,-7.1,-0.2,nt
O=C(c1ccc2c(=O)n(Cc3ccco3)c(=S)[nH]c2c1)N1CCN(c2ccccc2)CC1,nt,4.2,-2.5,28.0*,2.3,23.7
Oc1ccc(C[C@H]2CNC(=S)N2CC2CCCN2C[C@H](Cc2ccc(O)cc2)N2C[C@H](Cc3ccccc3)N(CC3CCCCC3)C2=S)cc1 (stereo partly specified),-0.1,3.5,-1.9,50.5*,-2.3,54.9*
CC(C)[C@H]1CC=CC[C@H](C)Oc2ccccc2C(=O)N(C)[C@@H](C)C(=O)N1 (mixture of isomers),0.0,nt,nt,nt,nt,nt
Cc1ccc(-n2c(O)c(C=Nc3ccccc3-c3n[nH]c(=S)[nH]c3=O)c3ccccc3c2=O)cc1C,0.2,7.7,6.7,38.6*,1.4,61.9*
CC(=NNC(N)=S)c1ccc2cc3c(cc2c1)OCO3,0.5,-20.3,-1.9,16.3,-3.5,nt
Cc1ccc(/C=N/NC(=O)CSc2nc3ccccc3c(=O)n2-c2ccccc2C)s1,nt,0.8,6.7,49.7*,-2.5,34.4
Cc1ccc(C(=O)N2CCN(C3c4cccc5cccc(c45)C3NS(=O)(=O)c3ccccc3)CC2)cc1 (stereo unspecified),nt,8.2,5.5,36.5*,0.0,19.1
COc1ccc(-c2cc(C(=O)NNC(=S)NC(=O)c3c(-c4ccccc4)noc3C)[nH]n2)cc1,0.1,-2.3,33.9,42.5*,-1.5,52.5*
O=C(/C=C/c1ccco1)Nc1ccc(N2CCCC2)cc1,0.1,3.9,-2.1,36.5*,0.6,5.2
O=C(Cc1ccccc1)NC1(O)C(=O)c2ccccc2C1=O,0.1,-20.5,0.6,1.4,4.0,nt
O=[N+]([O-])c1ccc(Nc2nc(N/N=C\c3ccc4c(c3)OCO4)nc(N3CCCCC3)n2)cc1,nt,-2.1,1.8,45.3*,-0.8,19.9
CCc1nnc(NS(=O)(=O)c2ccc(N=Cc3c(C)[nH]n(-c4ccc(Cl)cc4)c3=O)cc2)s1,0.8,-21.9,6.2,30.5*,-1.0,47.2*
Nc1nc2c(Br)ccc(Br)c2cc1C(=O)NCc1cccc2ccccc12,-0.1,-13.9,nt,41.1*,nt,4.3
O=C(Nc1cccc(S(=O)(=O)N2CCCCC2)c1)c1c2c(nc3ccccc13)CCN(Cc1ccccc1)C2,0.0,12.4,4.0,30.0*,-3.0,-5.0
